Experimental data: ChEMBL document CHEMBL1122231, “Synthesis, benzodiazepine receptor binding, and anticonvulsant activity of 2,3-dihydro-3-oxo-5H-pyrido[3,4-b][1,4]benzothiazine-4-carbonitriles” (J Med Chem, 1983)

Columns and labels:
Mus musculus [1] = experiment: Inhibition of pentylenetetrazole (PTZ) induced convulsions in mice at 64 mg/kg after 60 min; 0/10; format: functional
Mus musculus [2] = experiment: Inhibition of pentylenetetrazole (PTZ) induced convulsions in mice at 4 mg/kg after 30 min; 0/10; format: functional
[3] = target: GABA-A receptor; anion channel; experiment: Inhibition of binding of tritiated 3[H]diazepam radioligand to rat brain homogenates; format: tissue-based
Outline: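 Rat brain membranes incubated with [3H]diazepam (final 4 μM) and six to eight concentrations of test drug, 30 °C for 10 min, then 4 °C for 20 min. Reactions were stopped by vacuum filtration through glass-fiber filters. Nonspecific binding was defined with 4 μM unlabeled diazepam. IC50 is the concentration giving 50% inhibition of [3H]diazepam binding to membranes.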

Mus musculus [4] = experiment: Inhibition of pentylenetetrazole (PTZ) induced convulsions in mice at 64 mg/kg after 30 min; 0/10; format: functional
Mus musculus [5] = experiment: Inhibition of pentylenetetrazole (PTZ) induced convulsions in mice at 64 mg/kg after 30 min; 5/10; format: functional
Mus musculus [6] = experiment: Inhibition of pentylenetetrazole (PTZ) induced convulsions in mice at 64 mg/kg after 30 min; 1/10; format: functional
Mus musculus [7] = experiment: Inhibition of pentylenetetrazole (PTZ) induced convulsions in mice at 100 mg/kg after 60 min; 2/10; format: functional
Mus musculus [8] = experiment: Inhibition of pentylenetetrazole (PTZ) induced convulsions in mice at 10 mg/kg after 60 min; 0/10; format: functional
Mus musculus [9] = experiment: Inhibition of pentylenetetrazole (PTZ) induced convulsions in mice at 64 mg/kg after 60 min; 1/10; format: functional
Mus musculus [10] = experiment: Inhibition of pentylenetetrazole (PTZ) induced convulsions in mice at 64 mg/kg after 30 min; 4/10; format: functional
Mus musculus [11] = experiment: Minimum effective dose after intraperitoneal administration; format: functional; details: ip, read-out: MED
Mus musculus [12] = experiment: Inhibition of pentylenetetrazole (PTZ) induced convulsions in mice at 4 mg/kg after 30 min; format: functional; details: 0.5 h
Mus musculus [13] = experiment: Inhibition of pentylenetetrazole (PTZ) induced convulsions in mice at 10 mg/kg after 60 min; 3/10; format: functional
Mus musculus [14] = experiment: Inhibition of pentylenetetrazole (PTZ) induced convulsions in mice at 10 mg/kg after 60 min; format: functional; details: 1 h
Mus musculus [15] = experiment: Inhibition of pentylenetetrazole (PTZ) induced convulsions in mice at 100 mg/kg after 60 min; 8/10; format: functional
Mus musculus [16] = experiment: Inhibition of pentylenetetrazole (PTZ) induced convulsions in mice at 4 mg/kg after 30 min; 1/10; format: functional
Mus musculus [17] = experiment: Inhibition of pentylenetetrazole (PTZ) induced convulsions in mice at 64 mg/kg after 30 min; 2/10; format: functional
Mus musculus [18] = experiment: Inhibition of pentylenetetrazole (PTZ) induced convulsions in mice at 64 mg/kg after 60 min; 2/10; format: functional
Mus musculus [19] = experiment: Inhibition of pentylenetetrazole (PTZ) induced convulsions in mice at 64 mg/kg after 60 min; 7/10; format: functional
Mus musculus [20] = experiment: Inhibition of pentylenetetrazole (PTZ) induced convulsions in mice at 4 mg/kg after 30 min; 2/10; format: functional
Mus musculus [21] = experiment: Inhibition of pentylenetetrazole (PTZ) induced convulsions in mice at 10 mg/kg after 60 min; 1/10; format: functional
Mus musculus [22] = experiment: Inhibition of pentylenetetrazole (PTZ) induced convulsions in mice at 64 mg/kg after 60 min; 10/10; format: functional
Mus musculus [23] = experiment: Inhibition of pentylenetetrazole (PTZ) induced convulsions in mice at 100 mg/kg after 60 min; 6/10; format: functional

SMILES: CN1c2ccccc2Sc2cnc(O)c(C#N)c21
- No. of mice protected (Mus musculus [1]): 0
- No. of mice protected (Mus musculus [2]): 0
- IC50 [3]: 314 nM
- No. of mice protected (Mus musculus [4]): 0

SMILES: CN1c2ccccc2Sc2cn(C)c(=O)c(C#N)c21
- No. of mice protected (Mus musculus [2]): 0
- IC50 [3]: 100000 nM
- No. of mice protected (Mus musculus [5]): 5

SMILES: Cn1cc2c(c(C#N)c1=O)Nc1ccccc1S2
- No. of mice protected (Mus musculus [2]): 0
- No. of mice protected (Mus musculus [6]): 1
- No. of mice protected (Mus musculus [7]): 2
- IC50 [3]: 17000 nM

SMILES: N#Cc1c(O)ncc2c1Nc1ccccc1S2
- No. of mice protected (Mus musculus [8]): 0
- No. of mice protected (Mus musculus [9]): 1
- No. of mice protected (Mus musculus [2]): 0
- No. of mice protected (Mus musculus [10]): 4
- minimal effective dose (Mus musculus [11]): 60 mg/kg
- IC50 [3]: 450 nM
- ED50 (Mus musculus [12]): 62 mg/kg

SMILES: Cc1nc(O)c(C#N)c2c1Sc1ccccc1N2
- No. of mice protected (Mus musculus [2]): 0
- No. of mice protected (Mus musculus [6]): 1
- No. of mice protected (Mus musculus [7]): 2
- IC50 [3]: 1700 nM

SMILES: N#Cc1c(O)ncc2c1Nc1ccccc1[S+]2[O-] (stereo unspecified)
- No. of mice protected (Mus musculus [13]): 3
- IC50 [3]: 4250 nM
- ED50 (Mus musculus [14]): 41 mg/kg
- No. of mice protected (Mus musculus [15]): 8

SMILES: N#Cc1c(O)ncc2c1Nc1cc(Cl)ccc1S2(=O)=O
- No. of mice protected (Mus musculus [16]): 1
- No. of mice protected (Mus musculus [17]): 2
- IC50 [3]: 7600 nM

SMILES: N#Cc1c(O)ncc2c1Nc1ccccc1S2(=O)=O
- No. of mice protected (Mus musculus [16]): 1
- No. of mice protected (Mus musculus [18]): 2
- No. of mice protected (Mus musculus [17]): 2
- IC50 [3]: 11000 nM

SMILES: N#Cc1c(O)ncc2c1Nc1ccc(N)cc1S2
- IC50 [3]: 910 nM
- No. of mice protected (Mus musculus [5]): 5
- No. of mice protected (Mus musculus [19]): 7
- No. of mice protected (Mus musculus [20]): 2

SMILES: N#Cc1c(O)ncc2c1Nc1ccc([N+](=O)[O-])cc1S2
- No. of mice protected (Mus musculus [2]): 0
- No. of mice protected (Mus musculus [7]): 2
- IC50 [3]: 800 nM
- No. of mice protected (Mus musculus [21]): 1

SMILES: N#Cc1c(O)ncc2c1Nc1ccc(Cl)cc1S2(=O)=O
- No. of mice protected (Mus musculus [16]): 1
- IC50 [3]: 634 nM
- No. of mice protected (Mus musculus [5]): 5

SMILES: N#Cc1c(O)ncc2c1Nc1ccc(Cl)cc1S2
- No. of mice protected (Mus musculus [7]): 2
- IC50 [3]: 320 nM

SMILES: N#Cc1c(O)ncc2c1Nc1ccc(Br)cc1S2
- No. of mice protected (Mus musculus [8]): 0
- No. of mice protected (Mus musculus [2]): 0
- No. of mice protected (Mus musculus [7]): 2
- IC50 [3]: 8000 nM
- No. of mice protected (Mus musculus [5]): 5

SMILES: N#Cc1c(O)ncc2c1Nc1cc(Cl)ccc1S2
- IC50 [3]: 400 nM
- ED50 (Mus musculus [12]): 26 mg/kg
- No. of mice protected (Mus musculus [22]): 10
- No. of mice protected (Mus musculus [21]): 1
- ED50 (Mus musculus [14]): 32 mg/kg

SMILES: N#Cc1c(O)ncc2c1Nc1cc(Cl)ccc1[S+]2[O-] (stereo unspecified)
- No. of mice protected (Mus musculus [8]): 0
- No. of mice protected (Mus musculus [2]): 0
- No. of mice protected (Mus musculus [17]): 2
- IC50 [3]: 35000 nM
- No. of mice protected (Mus musculus [23]): 6

SMILES: COc1cc2c(cc1OC)Sc1cnc(O)c(C#N)c1N2
- No. of mice protected (Mus musculus [18]): 2
- IC50 [3]: 100000 nM
- No. of mice protected (Mus musculus [21]): 1

SMILES: CNC1=Nc2ccc(Cl)cc2C(c2ccccc2)=[N+]([O-])C1 [CHLORDIAZEPOXIDE]
- IC50 [3]: 442 nM
- ED50 (Mus musculus [12]): 1.25 mg/kg
